To fix the notation:
B1: tRNA (parent)
chain: GUUCCGUUGGCGUAAUGGUAACGCGUCUCCCUCCUAAGGAGAAGACUGCGGGUUCGAGUCCCGUACGGAACG

This sample holds only a part of the variants without activity.

Variants of B1 are the subject of the series. Put plainly: yeast fitness relative to wild type (ratio to wild type); higher = fitter; tRNA-Arg(CCU), competitive growth, 37 C, YPD. The method in brief: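 Start and end populations of a pooled competition were compared by 100-nucleotide paired-end sequencing of gene amplicons. The Saccharomyces cerevisiae strains carried tRNA-Arg(CCU) gene variants at the native genomic locus, synthesised with a 3% per-site mutation rate at 69 sites, and competed in YPD at 37°C for 24 hours in six parallel replicates. Darwinian fitness relative to wild type was based on the change in genotype frequencies. Genotypes required ≥ 100 starting reads, and estimates < 0.5 were set to 0.5.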
For GUUCCGUUAGCGUAAUGGUAACGCGUCUCCCUCCUAACGAGAAGACUGCGGGUUCGAGUCCCGUAUGGAACG [G9A G38C C66U], the yeast fitness is not above 0.5.

For GUUCCGUUAGCGUAACGGUCACGCGUCUCCCUCCUAAGGGGAAGACUGCGGGUUUGAGUCCCGUACGGAACG [G9A U16C A20C A40G C55U], the yeast fitness was not above 0.5. As for GUUCCGUUAGCGUAAUGGUAACGCGUCUCCCUCCUAAGCAGAACACUGCGGGUUAGAGUCCCGUACGGAACG [G9A G39C G44C C55A], the yeast fitness was 0.606.

For GUUCCGUUAGCGUAAAGGUAACGCCUCUCCCUCCUAAGGAGAAGAGUGCGGGUUCGAGUCCCGUACGGAACG [G9A U16A G25C C46G], the yeast fitness is 0.588.

Regarding GUUCCGUUAGCGUAACGGUAACGCGUCUCCCUCCUAAGGAAAAGACUGCGGGUUCGAAUCCCGUACGGAACG [G9A U16C G41A G58A], the yeast fitness is not above 0.5. Under GUUCCGUUAGCGUAAUGGUAACGCGUCUCCCUCCUAAGGAAAAGACUGCGGGUUCGAGUCCCGUACGGAACG [G9A G41A] stands 1.02; under GUUCCGUUAGCCUAAUGGUAACGCGUCUCCAUGCUAAGGAGAAGGCUGCGGGUUCGAGUCCCGUACGGAUCG [G9A G12C C31A C33G A45G A70U], not above 0.5. As to GUUCCGUUAGCGUAAUGGCAACGCGUCUCCCUCCUAAGGAGAAGACUGCGGGUUCGAGUCCCGUAUGGAACG [G9A U19C C66U], the yeast fitness amounted to 0.742.

On to GUUCCGUUAGCGUAACGGUAACGCGUCUGCAUGCUAAGGAAAGGACUGCGGGUUCGAGUCCCGUACGGAACG [G9A U16C C29G C31A C33G G41A A43G], for which the yeast fitness is not above 0.5.

Regarding GUUCCGUUAGCAUAAUGGUAACGCGUCUCCCUCCUAAGGAGAAGACUGUGGGUUCGAGUCCCGUACGGAACG [G9A G12A C49U], the yeast fitness worked out at 0.692. Under GUUCCGUUAGCGUAAUGGUAACGCGUCUCCCUCCUAAGGAGAAGACUGCAGGUUUGAGUCCCGUACGGAACG [G9A G50A C55U] stands 0.59; under GUUCCGUUAGCGUAAUGGUAACGCCUCUCUCUCCUAAGGAGAAGACUGCGGGUUCGGGUCCCGUACGGAACG [G9A G25C C30U A57G], 0.526; under GUUCCGUUAGCGUAAUGGUAACGCGUCACCCUCCUAAGGAGAAGGCUGCGGGUUCGAGUCCCGUACGGAACG [G9A U28A A45G], 0.645. Under GUUCCGUUAGCGUAAAGGUAACGCGUCUCCCUCCUAAGGAGCAGACUGCGGGCUCGAGUCCCGUCCGGAACG [G9A U16A A42C U53C A65C] stands not above 0.5; under GUUCCGUUAGCGUAAUGGUAACGCGACUCCCUCCUAAGGAGAAGACUGCGGGUUCAAGUCCCGUACAGAACG [G9A U26A G56A G67A], not above 0.5; under GUUCCGUUAGCGUAAUGGUAACGCCUCUCUCUCCUAAGGAGAAGACUGCGCGUUCGAUUCCCGUACGGAACG [G9A G25C C30U G51C G58U], not above 0.5.

Turning to GUUCCGUUAGCUUUAUGGUAACGCGUCUCCCUCCUAAGGAGAAGACUGCGGGUUCGAGUCCCGUUCGGAACG [G9A G12U A14U A65U], the yeast fitness is not above 0.5.

Turning to GUUCCGUUACCGUAAUGGUAACGCCUCUCCCUUCUAAGGAGAAGACUGCGGGUUCGAGUCCAGUAUGGAACG [G9A G10C G25C C33U C62A C66U], the yeast fitness was not above 0.5. Under GUUCCGUUAGCGUAACGGUAACGCGUCUCCCUCCUAAGGAGAAGACUGCGGGUUCGAGUCCCGUACGGAACG [G9A U16C] stands 1.05; under GUUCCGUUAGCGUAAAGGUAACGCGUCUCCCUCCUAAGGAGAAGACUGCGGGUUCGAGUCCCGUACGGAACG [G9A U16A], 1.08; under GUUCCGUUAGCGUAAUGGUAACGCGUCUCCCUCCUAAGGAGAAGACUGCGGGUUCGAGUCCCGUACUGAACG [G9A G67U], 0.863. Under GUUCCGUUAGCGUAAUGGCAACGCGUCUCCCUCCUAAGGAGAUGACUGCGGGUUCGAGUCCCGUACGGAACG [G9A U19C A43U] stands 0.713; under GUUCCGUUAGCGUAAUGGUAACGCGCCUCCCUCCUUAGAAGAAGACUGCGGGUUCGAGUCCCGUACGGAACG [G9A U26C A36U G39A], not above 0.5. Under GUUCCGUUACCGUAAUAGUAACGCAUCUCCUUCCUAAGGAGAAGACUGCGGGUUCGAGUCCCGUACGGAACG [G9A G10C G17A G25A C31U] stands not above 0.5; under GUUCCGUUAGCGUAAUGGUAACGCGGCUCCCUCCUAAGGAGAAGACUGCGGGUUCGUGUCCCGUACGGAACG [G9A U26G A57U], 0.631. Turning to GUUCCGUUAGCGUAAUGGUAACGCGUCUCCCUCCUAAGGAGAAGACUGCGGGUUCAAGUCCUGUACAGAACG [G9A G56A C62U G67A], the yeast fitness turned out to be 0.525.

As to GUUCCGUUAGCGUAAUGGUAACGCGUCUCCCUCCUAAGGAGAAGACUACCGGUUCGAGUCCCGUGUGGAACG [G9A G48A G50C A65G C66U], the yeast fitness was not above 0.5.

With GUUCCGUUAGCGUAAUGAUAACGAGUCUCCCUCCUAAGAAGACGACUGCGGGUUCGAGUCCCGUACGGAACG [G9A G18A C24A G39A A43C], the yeast fitness came to 0.558. Under GUUCCGUUAGCGUAAUGGUAACCCGUCUCGCUCCUAAGGUGAAGAUUGCGGGUUCGAGUCCCGUACGGAACG [G9A G23C C30G A40U C46U] stands 0.58; under GUUCCGUUAGCGCAAUGGUAUCGCGUCUCCCUCCUGAGGCGAAGACUGCGGGUUCGAGUCCCGUACGGUACG [G9A U13C A21U A36G A40C A69U], not above 0.5. Under GUUCCGUUAGCGUAAUGGUAACGCGUCUCCCUCCUAAAGAGAAGACUGCGGGUUCGAGUCCCGUACGGCACG [G9A G38A A69C] stands 0.724; under GUUCCGUUAGCGUAAUGGUAACGCGUCUCCCUCCUAAGGAGAAGACUGCGGAUUCGAGUCUCGUACGGCACG [G9A G52A C61U A69C], not above 0.5; under GUUCCGUUAGCGUAAUGGUAACGCUUCUCCCUCCUUAGGAGAAGACUGCGGGUUCCAGUCCCGUCCGGAACG [G9A G25U A36U G56C A65C], 0.717. With GUUCCGUUAGCGUAAUGGUAACGCGGCUCCCUCCUAAGGAGAAGACUGCGGGUUCGAGUACCGUACGGAACG [G9A U26G C60A], the yeast fitness stood at 0.539. As for GUUCCGUUAGCGUAAUGGGAACGCGUCUCCGUCCUAAGGAGAAGACUGCGGGUUCGAGUCCCGUACGGAACG [G9A U19G C31G], the yeast fitness was not above 0.5. For GUUCCGUUAGCGUAAUGGUAACGCGUCUCCCUCCUAACGAGAAGACUGCGGGUUCGAGUCCCGUACGGAACG [G9A G38C], the yeast fitness amounted to 0.758. As for GUUCCGUUAGCGUAAUGGUAACGCGUCUCCCUCCUAAAGAGAAGACUGCGGGUUCGAGUCCUGUACGGAACG [G9A G38A C62U], the yeast fitness was found to be 0.939.

On to GUUCCGUUAGCGUAAGGGUAACGCGUCUCCCUCCUAAGGAGCAGACUGCGGGUUCGAGUCCCGUACGGAACG [G9A U16G A42C], for which the yeast fitness turned out to be 0.955.

Source of the values: the RNAGym collection of RNA variant scans (doi:10.1126/science.aae0568).
